≈ marks a conversion by molar mass, not a printed value. Starred links: 1 amine or outer side, 2 acyl side, 3 side chain; linkers in the order of their positions; H or OH if unused. Positions of bridges follow the written chain, without caps; N, C: chain ends. Non-standard residues stand in square brackets, D forms with d. Residues, ends and D or L forms follow the SMILES beside them. *: point of attachment. pTerphenylCO(4''-OnC5H11) = CCCCCOc1ccc(-c2ccc(-c3ccc(C(=O)*)cc3)cc2)cc1; Orn(4R-OH,5R-OH) = O=C([C@H](C[C@@H](O)[C@@H](O)N[*:3])N[*:1])[*:2]; hTyr(3S-OH,4S-OH) = N[C@H](C(=O)O)[C@H](O)[C@@H](O)c1ccc(O)cc1; Pro(3S-OH,4S-Me) = C[C@H]1CN[C@H](C(=O)O)[C@H]1O; Hyp = O=C(O)[C@@H]1C[C@@H](O)CN1

Holding throughout (assay type): functional
Assay [1] has as its system Fonsecaea. Put plainly: Antimicrobial activity against Fonsecaea isolates after 72 hrs by CLSI M38-A2 protocol method. In outline: (§1)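 Broth microdilution per CLSI M38-A2. Isolates grown on potato dextrose agar at 35°C for up to 7 days. Inocula were scraped into saline with 0.05% Tween 40, settled 3 to 5 min, and adjusted at 530 nm to 68 to 71% transmission (1.5 × 104 to 4 × 10^4 CFU/ml). Incubated 72 h at 35°C and read visually against drug-free control: MIC at 100% or ≥50% inhibition depending on drug, MEC microscopically by compact hyphae.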

Assay [2] concerns Fonsecaea pedrosoi. Put plainly: Antimicrobial activity against Fonsecaea pedrosoi isolates after 72 hrs by CLSI M38-A2 protocol method. In outline:
as §1

Assay [3] concerns Fonsecaea monophora. Put plainly: Antimicrobial activity against Fonsecaea monophora isolates after 72 hrs by CLSI M38-A2 protocol method. The method in brief: as §1
Assay [4] relates to Fonsecaea. Put plainly: Antimicrobial activity against Fonsecaea nubica isolates after 72 hrs by CLSI M38-A2 protocol method. In outline:
as §1

What is called MIC50 is the lowest concentration that inhibits either 50% of growth or 50% of the strains tested, depending on the study. The MIC90 is an inhibitory concentration at the 90% level, which refers to growth in some studies and to a panel of isolates in others. A high value points to weaker potency. As to `C[C@@H]1[C@H](O)[C@@H](C)/C=C/C=C/C=C/C=C/C=C/C=C/C=C/[C@H](O[C@@H]2O[C@H](C)[C@@H](O)[C@H](N)[C@@H]2O)C[C@@H]2O[C@](O)(C[C@@H](O)C[C@@H](O)[C@H](O)CC[C@@H](O)C[C@@H](O)CC(=O)O[C@H]1C)C[C@H](O)[C@H]2C(=O)O` [AMPHOTERICIN B], the MIC50 in assay [1], in assay [2], in assay [3] and in assay [4] was 1 µg/mL (≈ 1.08 µM) throughout. Besides, the MIC90 in assay [1], in assay [2], in assay [3] and in assay [4] was 2 µg/mL (≈ 2.16 µM) throughout.
As usually defined, the MIC is the least concentration at which growth counts as inhibited. Read a low MIC as greater potency. In assay [2], `CCCCCOc1ccc(-c2ccc(-c3ccc(C(=O)N[C@H]4C[C@@H](O)[C@@H](O)NC(=O)[C@@H]5[C@@H](O)[C@@H](C)CN5C(=O)[C@H]([C@@H](C)O)NC(=O)[C@H]([C@H](O)[C@@H](O)c5ccc(O)cc5)NC(=O)[C@@H]5C[C@@H](O)CN5C(=O)[C@H]([C@@H](C)O)NC4=O)cc3)cc2)cc1` [ANIDULAFUNGIN] ({pTerphenylCO(4''-OnC5H11)}-[Orn(4R-OH,5R-OH)]T[Hyp][hTyr(3S-OH,4S-OH)]T[Pro(3S-OH,4S-Me)]; lactam 1-C) returned an MIC50 of 8 µg/mL (≈ 7.02 µM) and an MIC90 of 8 µg/mL (≈ 7.02 µM). In assay [3], the MIC50 was 4 µg/mL (≈ 3.51 µM) and the MIC90 was determined as 8 µg/mL (≈ 7.02 µM). Moreover, in assay [4], the MIC came out at 2 µg/mL (≈ 1.75 µM), the MIC50 is 2 µg/mL (≈ 1.75 µM) and the MIC90 was 8 µg/mL (≈ 7.02 µM).
On to `CC[C@H](C)C[C@H](C)CCCCCCCCC(=O)N[C@H]1C[C@@H](O)[C@@H](NCCN)NC(=O)[C@@H]2[C@@H](O)CCN2C(=O)[C@H]([C@H](O)CCN)NC(=O)[C@H]([C@H](O)[C@@H](O)c2ccc(O)cc2)NC(=O)[C@@H]2C[C@@H](O)CN2C(=O)[C@H]([C@@H](C)O)NC1=O` [CASPOFUNGIN], for which the MIC50 came out at 2 µg/mL (≈ 1.83 µM) in assay [1], 4 µg/mL (≈ 3.66 µM) in assay [2], 2 µg/mL (≈ 1.83 µM) in assay [3] and 2 µg/mL (≈ 1.83 µM) in assay [4]. Besides, the MIC90 in assay [1] was 2 µg/mL (≈ 1.83 µM); in assay [2], 4 µg/mL (≈ 3.66 µM); in assay [3] it was 2 µg/mL (≈ 1.83 µM); in assay [4], 4 µg/mL (≈ 3.66 µM). This molecule also registered an MIC in assay [4] of 2 µg/mL (≈ 1.83 µM).
Take `OC(Cn1cncn1)(Cn1cncn1)c1ccc(F)cc1F` [FLUCONAZOLE]: the MIC50 in assay [1] was determined as 16 µg/mL (≈ 52.2 µM); in assay [2], 32 µg/mL (≈ 104 µM); in assay [3], 16 µg/mL (≈ 52.2 µM); in assay [4], 16 µg/mL (≈ 52.2 µM). Moreover, the MIC90 in assay [1], in assay [2], in assay [3] and in assay [4] was 32 µg/mL (≈ 104 µM) throughout. The MIC in assay [4] turned out to be 16 µg/mL (≈ 52.2 µM).
On to `C[C@@H](c1nc(-c2ccc(C#N)cc2)cs1)[C@](O)(Cn1cncn1)c1cc(F)ccc1F` [ISAVUCONAZOLE], for which the MIC50 in assay [1] was 0.25 µg/mL (≈ 0.571 µM); in assay [2], 0.25 µg/mL (≈ 0.571 µM); in assay [3], 0.125 µg/mL (≈ 0.286 µM); in assay [4], 0.125 µg/mL (≈ 0.286 µM). In addition, the MIC90 in assay [1] amounted to 0.25 µg/mL (≈ 0.571 µM); in assay [2], 0.25 µg/mL (≈ 0.571 µM); in assay [3], 0.25 µg/mL (≈ 0.571 µM); in assay [4], 0.5 µg/mL (≈ 1.14 µM).
Consider `CCC(C)n1ncn(-c2ccc(N3CCN(c4ccc(OCC5COC(Cn6cncn6)(c6ccc(Cl)cc6Cl)O5)cc4)CC3)cc2)c1=O` (configuration not stated) [ITRACONAZOLE], for which the MIC50 is 0.063 µg/mL (≈ 0.0893 µM) in assay [1], 0.063 µg/mL (≈ 0.0893 µM) in assay [2], 0.063 µg/mL (≈ 0.0893 µM) in assay [3] and 0.125 µg/mL (≈ 0.177 µM) in assay [4]. The MIC90 was 0.125 µg/mL (≈ 0.177 µM) in assay [1], 0.125 µg/mL (≈ 0.177 µM) in assay [2], 0.125 µg/mL (≈ 0.177 µM) in assay [3] and 0.25 µg/mL (≈ 0.354 µM) in assay [4].
As for `CC[C@@H]([C@H](C)O)n1ncn(-c2ccc(N3CCN(c4ccc(OC[C@@H]5CO[C@@](Cn6cncn6)(c6ccc(F)cc6F)C5)cc4)CC3)cc2)c1=O` [POSACONAZOLE], the MIC50 in assay [1] came to 0.031 µg/mL (≈ 0.0442 µM); in assay [2], 0.063 µg/mL (≈ 0.0899 µM); in assay [3], 0.031 µg/mL (≈ 0.0442 µM); in assay [4], 0.031 µg/mL (≈ 0.0442 µM). In addition, the MIC90 in assay [1], in assay [2], in assay [3] and in assay [4] was 0.063 µg/mL (≈ 0.0899 µM) in each case. For the same molecule, the MIC in assay [4] amounted to 0.031 µg/mL (≈ 0.0442 µM).
For the molecule `C[C@@H](c1ncncc1F)[C@](O)(Cn1cncn1)c1ccc(F)cc1F` [VORICONAZOLE], the MIC50 in assay [1] worked out at 0.25 µg/mL (≈ 0.716 µM); in assay [2], 0.5 µg/mL (≈ 1.43 µM); in assay [3] it was 0.063 µg/mL (≈ 0.18 µM); in assay [4], 0.25 µg/mL (≈ 0.716 µM). The MIC90 in assay [1] came to 0.5 µg/mL (≈ 1.43 µM); in assay [2], 0.5 µg/mL (≈ 1.43 µM); in assay [3], 0.125 µg/mL (≈ 0.358 µM); in assay [4], 0.5 µg/mL (≈ 1.43 µM). Also, the MIC in assay [4] came to 0.25 µg/mL (≈ 0.716 µM).

For the origin of these results see ChEMBL document CHEMBL1255398, “In vitro activities of eight antifungal drugs against 55 clinical isolates of Fonsecaea spp” (2010).
